Data: ChEMBL document CHEMBL4000256, “Light-Regulated NO Release as a Novel Strategy To Overcome Doxorubicin Multidrug Resistance” (ACS Med Chem Lett, 2017)
The source made the active and inactive calls. No cut-off for these calls is given here.

Key:
M14 [1] = experiment: Dark toxicity in human M14 cells assessed as increase in LDH release at 5 uM measured after 20 mins by spectrophotometric method; type: cell-based; conditions: m14, 20 min
In short: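 Cells (M14 melanoma, human fibroblasts or rat H9c2 cardiomyocytes) kept 20 min at room temperature in PBS in the dark, with 5 μM compound, given alone or with equimolar 5 μM doxorubicin. Cytotoxicity read as extracellular LDH release. Triplicate measurements, n = 3.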

M14 [2] = experiment: Cytotoxicity against 7 mW/cm'2 irradiated human M14 cells assessed as increase in LDH release at 5 uM measured after 20 mins by spectrophotometric method; type: functional, cell-based
In short: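 Cells (M14 melanoma, human fibroblasts or rat H9c2 cardiomyocytes) kept 20 min at room temperature in PBS under 400 nm light (7 mW/cm2), alone or with 5 μM compound, given alone or with equimolar 5 μM doxorubicin. Damage read as extracellular LDH release. Triplicate measurements, n = 3.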

Bos taurus = organism: Bos taurus; experiment: Binding affinity to calf thymus duplex DNA by fluorescence spectroscopic method
H9c2 [3] = experiment: Cytotoxicity against 7 mW/cm'2 irradiated rat H9c2 cells at 5 uM measured after 20 mins by spectrophotometric method; type: cell-based; conditions: h9c2, 20 min
In short: (§1)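 Human fibroblasts or rat H9c2 cardiomyocytes kept 20 min at room temperature in PBS, either in the dark or irradiated at λexc 400 nm, 7 mW/cm2, with or without 5 μM test agent. Cytotoxicity measured in triplicate; means ± SD, n = 3.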

M14 [4] = experiment: Dark toxicity in human M14 cells assessed as increase in nitrite levels at 5 uM measured after 20 mins by Griess reagent based spectrophotometric method; type: cell-based; conditions: m14, 20 min
Fibroblast [5] = experiment: Cytotoxicity against 7 mW/cm'2 irradiated human fibroblasts at 5 uM measured after 20 mins by spectrophotometric method; type: cell-based; in short: as §1
Fibroblast [6] = experiment: Dark toxicity against human fibroblasts at 5 uM measured after 20 mins by spectrophotometric method; type: cell-based; in short: as §1
H9c2 [7] = experiment: Dark toxicity against rat H9c2 cells at 5 uM measured after 20 mins by spectrophotometric method; type: cell-based; conditions: h9c2, 20 min; in short: as §1

COc1cccc2c1C(=O)c1c(O)c3c(c(O)c1C2=O)C[C@@](O)(C(=O)CO)C[C@@H]3O[C@H]1C[C@H](N)[C@H](O)[C@H](C)O1.Cl [DOXORUBICIN HYDROCHLORIDE]
Activity (M14 [1]): Non-Toxic | Activity (M14 [2]): inactive | K (Bos taurus): 630000 M⁻¹ | Activity (H9c2 [3]): Toxic | Activity (M14 [4]): Non-Toxic | Activity (Fibroblast [5]): Toxic | Activity (Fibroblast [6]): Toxic | Activity (H9c2 [7]): Toxic
